Laboratory results reported in ChEMBL document CHEMBL1140708, “Synthesis and in vivo evaluation of halogenated N,N-dimethyl-2-(2'-amino-4'-hydroxymethylphenylthio)benzylamine derivatives as PET serotonin transporter ligands” (J Med Chem, 2008).

Key:
[1] = Partition coefficient, log P at pH 7.4; type: physicochemical; details: octanol/water
Procedure, shortened: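 Each 11C-labelled radiotracer was partitioned between 1-octanol and 0.02 M phosphate buffer at pH 7.4.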

Occipital cortex [2] = assay: Drug uptake in cynomolgus monkey occipital cortex after 45 mins; type: ADME, tissue-based, Macaca fascicularis; details: in vivo, 0.75 h
Procedure, shortened: (§1)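 Chase microPET scans in the same male cynomolgus monkey after i.v. 11C radiotracer (6.90–18.10 mCi). R,S-citalopram·HBr, 1.5 mg/kg, was given i.v. as a 30 s bolus at 45 min (ratios at 45 and 85 min) or 60 min (ratios at 55 and 115 min) post-tracer. Value is the region-to-cerebellum activity ratio before and after citalopram.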

Caudate [3] = assay: Drug uptake in cynomolgus monkey caudate after 45 mins; type: ADME, tissue-based, Macaca fascicularis, Caudate nucleus; details: in vivo, 0.75 h; procedure, shortened: as §1
Pons [4] = assay: Drug uptake in cynomolgus monkey pons in presence of citalopram after 85 mins; type: ADME, tissue-based, Macaca fascicularis; details: in vivo; procedure, shortened: as §1
Pons [5] = assay: Drug uptake in cynomolgus monkey pons after 45 mins; type: ADME, tissue-based, Macaca fascicularis; details: in vivo, 0.75 h; procedure, shortened: as §1
Midbrain [6] = assay: Drug uptake in cynomolgus monkey midbrain after 85 mins; type: ADME, tissue-based, Macaca fascicularis; details: in vivo
Procedure, shortened: (§2)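 Baseline microPET (Concorde P4) scans in one anesthetized adult male cynomolgus monkey (7.50–8.35 kg) after i.v. radiotracer. Attenuation correction used a 68Ge transmission scan; OSEM reconstruction, 3 mm resolution. Value is the region-of-interest to cerebellum activity ratio at 85 min post-injection.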

Frontal cortex [7] = assay: Drug uptake in cynomolgus monkey frontal cortex after 85 mins; type: ADME, tissue-based, Macaca fascicularis; details: in vivo; procedure, shortened: as §2
Midbrain [8] = assay: Drug uptake in cynomolgus monkey midbrain in presence of citalopram after 85 mins; type: ADME, tissue-based, Macaca fascicularis; details: in vivo; procedure, shortened: as §1
Thalamus [9] = assay: Drug uptake in cynomolgus monkey thalamus after 45 mins; type: ADME, tissue-based, Macaca fascicularis; details: in vivo, 0.75 h; procedure, shortened: as §1
Medulla [10] = assay: Drug uptake in cynomolgus monkey medulla after 45 mins; type: ADME, tissue-based, Macaca fascicularis, Medulla of organ; details: in vivo, 0.75 h; procedure, shortened: as §1
Putamen [11] = assay: Drug uptake in cynomolgus monkey putamen in presence of citalopram after 85 mins; type: ADME, tissue-based, Macaca fascicularis; details: in vivo; procedure, shortened: as §1
Pons [12] = assay: Drug uptake in cynomolgus monkey pons after 85 mins; type: ADME, tissue-based, Macaca fascicularis; details: in vivo; procedure, shortened: as §2
Thalamus [13] = assay: Drug uptake in cynomolgus monkey thalamus in presence of citalopram after 85 mins; type: ADME, tissue-based, Macaca fascicularis; details: in vivo; procedure, shortened: as §1
Medulla [14] = assay: Drug uptake in cynomolgus monkey medulla after 85 mins; type: ADME, tissue-based, Macaca fascicularis, Medulla of organ; details: in vivo; procedure, shortened: as §2
Midbrain [15] = assay: Drug uptake in cynomolgus monkey midbrain after 45 mins; type: ADME, tissue-based, Macaca fascicularis; details: in vivo, 0.75 h; procedure, shortened: as §1
Medulla [16] = assay: Drug uptake in cynomolgus monkey medulla in presence of citalopram after 85 mins; type: ADME, tissue-based, Macaca fascicularis, Medulla of organ; details: in vivo; procedure, shortened: as §1
Frontal cortex [17] = assay: Drug uptake in cynomolgus monkey frontal cortex in presence of citalopram after 85 mins; type: ADME, tissue-based, Macaca fascicularis; details: in vivo; procedure, shortened: as §1
Caudate [18] = assay: Drug uptake in cynomolgus monkey caudate in presence of citalopram after 85 mins; type: ADME, tissue-based, Macaca fascicularis, Caudate nucleus; details: in vivo; procedure, shortened: as §1
Thalamus [19] = assay: Drug uptake in cynomolgus monkey thalamus after 85 mins; type: ADME, tissue-based, Macaca fascicularis; details: in vivo; procedure, shortened: as §2
Putamen [20] = assay: Drug uptake in cynomolgus monkey putamen after 45 mins; type: ADME, tissue-based, Macaca fascicularis; details: in vivo, 0.75 h; procedure, shortened: as §1
Occipital cortex [21] = assay: Drug uptake in cynomolgus monkey occipital cortex in presence of citalopram after 85 mins; type: ADME, tissue-based, Macaca fascicularis; details: in vivo; procedure, shortened: as §1
Frontal cortex [22] = assay: Drug uptake in cynomolgus monkey frontal cortex after 45 mins; type: ADME, tissue-based, Macaca fascicularis; details: in vivo, 0.75 h; procedure, shortened: as §1
Occipital cortex [23] = assay: Drug uptake in cynomolgus monkey occipital cortex in presence of citalopram after 115 mins; type: ADME, tissue-based, Macaca fascicularis; details: in vivo; procedure, shortened: as §1
Medulla [24] = assay: Drug uptake in cynomolgus monkey medulla after 55 mins; type: ADME, tissue-based, Macaca fascicularis, Medulla of organ; details: in vivo; procedure, shortened: as §1
Putamen [25] = assay: Drug uptake in cynomolgus monkey putamen in presence of citalopram after 115 mins; type: ADME, tissue-based, Macaca fascicularis; details: in vivo; procedure, shortened: as §1
Thalamus [26] = assay: Drug uptake in cynomolgus monkey thalamus in presence of citalopram after 115 mins; type: ADME, tissue-based, Macaca fascicularis; details: in vivo; procedure, shortened: as §1
Frontal cortex [27] = assay: Drug uptake in cynomolgus monkey frontal cortex in presence of citalopram after 115 mins; type: ADME, tissue-based, Macaca fascicularis; details: in vivo; procedure, shortened: as §1
Putamen [28] = assay: Drug uptake in cynomolgus monkey putamen after 85 mins; type: ADME, tissue-based, Macaca fascicularis; details: in vivo; procedure, shortened: as §2
Caudate [29] = assay: Drug uptake in cynomolgus monkey caudate in presence of citalopram after 115 mins; type: ADME, tissue-based, Macaca fascicularis, Caudate nucleus; details: in vivo; procedure, shortened: as §1
Medulla [30] = assay: Drug uptake in cynomolgus monkey medulla in presence of citalopram after 115 mins; type: ADME, tissue-based, Macaca fascicularis, Medulla of organ; details: in vivo; procedure, shortened: as §1
Midbrain [31] = assay: Drug uptake in cynomolgus monkey midbrain in presence of citalopram after 115 mins; type: ADME, tissue-based, Macaca fascicularis; details: in vivo; procedure, shortened: as §1
Midbrain [32] = assay: Drug uptake in cynomolgus monkey midbrain after 55 mins; type: ADME, tissue-based, Macaca fascicularis; details: in vivo; procedure, shortened: as §1
Occipital cortex [33] = assay: Drug uptake in cynomolgus monkey occipital cortex after 55 mins; type: ADME, tissue-based, Macaca fascicularis; details: in vivo; procedure, shortened: as §1
Caudate [34] = assay: Drug uptake in cynomolgus monkey caudate after 55 mins; type: ADME, tissue-based, Macaca fascicularis, Caudate nucleus; details: in vivo; procedure, shortened: as §1
Thalamus [35] = assay: Drug uptake in cynomolgus monkey thalamus after 55 mins; type: ADME, tissue-based, Macaca fascicularis; details: in vivo; procedure, shortened: as §1
Frontal cortex [36] = assay: Drug uptake in cynomolgus monkey frontal cortex after 55 mins; type: ADME, tissue-based, Macaca fascicularis; details: in vivo; procedure, shortened: as §1
Occipital cortex [37] = assay: Drug uptake in cynomolgus monkey occipital cortex after 85 mins; type: ADME, tissue-based, Macaca fascicularis; details: in vivo; procedure, shortened: as §2
Putamen [38] = assay: Drug uptake in cynomolgus monkey putamen after 55 mins; type: ADME, tissue-based, Macaca fascicularis; details: in vivo; procedure, shortened: as §1
Pons [39] = assay: Drug uptake in cynomolgus monkey pons after 55 mins; type: ADME, tissue-based, Macaca fascicularis; details: in vivo; procedure, shortened: as §1
Pons [40] = assay: Drug uptake in cynomolgus monkey pons in presence of citalopram after 115 mins; type: ADME, tissue-based, Macaca fascicularis; details: in vivo; procedure, shortened: as §1
Caudate [41] = assay: Drug uptake in cynomolgus monkey caudate after 85 mins; type: ADME, tissue-based, Macaca fascicularis, Caudate nucleus; details: in vivo; procedure, shortened: as §2
[42] = biological target: Sodium-dependent dopamine transporter (Homo sapiens, UniProt Q01959); assay: Displacement of [125I]RTI-55 from human DAT expressed in MDCK cells; type: cell-based
Sequence of Sodium-dependent dopamine transporter (Q01959 whole entry): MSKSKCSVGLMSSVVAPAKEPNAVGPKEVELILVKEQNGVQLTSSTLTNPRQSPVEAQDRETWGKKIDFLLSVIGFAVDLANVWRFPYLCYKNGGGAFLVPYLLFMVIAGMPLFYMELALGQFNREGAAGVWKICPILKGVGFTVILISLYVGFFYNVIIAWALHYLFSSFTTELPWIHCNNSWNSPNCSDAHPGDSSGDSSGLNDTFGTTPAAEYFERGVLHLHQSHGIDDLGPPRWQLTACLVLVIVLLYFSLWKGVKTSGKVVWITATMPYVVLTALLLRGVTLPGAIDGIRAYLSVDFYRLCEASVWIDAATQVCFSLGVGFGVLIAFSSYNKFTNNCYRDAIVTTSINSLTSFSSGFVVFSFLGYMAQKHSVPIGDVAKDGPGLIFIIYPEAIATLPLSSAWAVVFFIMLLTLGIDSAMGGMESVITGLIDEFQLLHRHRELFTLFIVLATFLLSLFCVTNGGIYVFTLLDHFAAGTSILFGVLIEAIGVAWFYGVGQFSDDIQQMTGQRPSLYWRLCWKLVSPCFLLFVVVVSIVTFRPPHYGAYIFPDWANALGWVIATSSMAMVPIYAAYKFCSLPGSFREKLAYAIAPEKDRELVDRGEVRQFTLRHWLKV
Procedure, shortened: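 MDCK cells stably expressing hDAT, grown to confluency in DMEM with 10% FBS and Geneticin, harvested in PBS/0.53 mM EDTA. Membranes (30–70 µg protein) were incubated 1 h at room temperature with 2.0 nM [125I]RTI-55 in 42 mM sodium phosphate/320 mM sucrose, pH 7.4. Competitor: 12 concentrations, 10^-13 to 10^-5 M, in triplicate. Filtered through PEI-soaked GF/B filters; Ki averaged over ≥2 assays.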

Homo sapiens [43] = species: Homo sapiens; assay: Selectivity for human DAT to human SERT
Procedure, shortened: (§3)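 Ratio of Ki at hDAT or hNET to Ki at hSERT. Ki values come from competition binding on transfected cell membranes: [125I]RTI-55 (MDCK-hDAT), [3H]nisoxetine (HEK-hNET) or [3H]citalopram (HEK-hSERT); 12 competitor concentrations from 10^-13 to 10^-5 M.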

Homo sapiens [44] = species: Homo sapiens; assay: Selectivity for human NET to human SERT; procedure, shortened: as §3
[45] = biological target: Sodium-dependent serotonin transporter (Homo sapiens, UniProt P31645); assay: Displacement of [3H]citalopram from human SERT expressed in HEK293 cells; type: cell-based
Sequence of Sodium-dependent serotonin transporter (P31645 whole entry): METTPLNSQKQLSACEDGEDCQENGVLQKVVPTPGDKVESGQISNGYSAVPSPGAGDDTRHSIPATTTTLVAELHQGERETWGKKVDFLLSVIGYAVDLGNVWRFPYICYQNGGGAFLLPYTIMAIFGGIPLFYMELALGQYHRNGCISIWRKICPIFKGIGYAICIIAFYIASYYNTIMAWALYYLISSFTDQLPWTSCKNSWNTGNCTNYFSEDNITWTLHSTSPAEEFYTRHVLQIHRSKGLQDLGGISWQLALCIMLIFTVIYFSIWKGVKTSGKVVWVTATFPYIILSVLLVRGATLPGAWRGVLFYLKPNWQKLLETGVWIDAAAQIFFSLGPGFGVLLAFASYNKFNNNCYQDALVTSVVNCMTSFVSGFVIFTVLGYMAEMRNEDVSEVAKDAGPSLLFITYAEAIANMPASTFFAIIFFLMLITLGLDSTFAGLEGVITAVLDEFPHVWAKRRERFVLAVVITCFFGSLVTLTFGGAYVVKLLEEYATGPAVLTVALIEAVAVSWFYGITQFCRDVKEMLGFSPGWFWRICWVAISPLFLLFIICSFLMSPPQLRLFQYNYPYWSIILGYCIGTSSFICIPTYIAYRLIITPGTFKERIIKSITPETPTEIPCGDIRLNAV
Procedure, shortened: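 Membranes (30–70 µg protein) from HEK-293 cells stably expressing hSERT, grown in DMEM/10% FBS/Geneticin. Incubated 2 h at room temperature with [3H]citalopram in 53 mM Tris, 126 mM NaCl, 5.3 mM KCl, pH 7.9. Competitor: 12 concentrations, 10^-13 to 10^-5 M, in triplicate. Rapid filtration on GF/B with cold buffer washes; Ki averaged from ≥2 separate assays.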

[46] = biological target: Sodium-dependent noradrenaline transporter (Homo sapiens, UniProt P23975); assay: Displacement of [3H]nisoxetine from human NET t expressed in HEK293 cells; type: cell-based
Sequence of Sodium-dependent noradrenaline transporter (P23975 whole entry): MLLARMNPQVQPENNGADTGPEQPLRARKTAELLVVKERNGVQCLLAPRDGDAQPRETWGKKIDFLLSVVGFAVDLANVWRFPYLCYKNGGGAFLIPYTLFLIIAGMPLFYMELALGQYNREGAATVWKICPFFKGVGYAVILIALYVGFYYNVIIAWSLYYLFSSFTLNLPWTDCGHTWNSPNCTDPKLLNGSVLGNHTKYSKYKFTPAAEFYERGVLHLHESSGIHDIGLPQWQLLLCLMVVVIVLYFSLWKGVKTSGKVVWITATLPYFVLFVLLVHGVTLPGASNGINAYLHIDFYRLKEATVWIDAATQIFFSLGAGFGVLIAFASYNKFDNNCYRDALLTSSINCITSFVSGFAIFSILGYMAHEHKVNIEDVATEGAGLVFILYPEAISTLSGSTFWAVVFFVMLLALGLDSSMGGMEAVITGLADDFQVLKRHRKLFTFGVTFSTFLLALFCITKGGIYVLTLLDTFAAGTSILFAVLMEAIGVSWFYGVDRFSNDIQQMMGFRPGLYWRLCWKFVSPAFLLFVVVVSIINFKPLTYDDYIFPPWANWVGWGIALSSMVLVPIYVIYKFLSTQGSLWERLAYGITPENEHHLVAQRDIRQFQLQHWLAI
Procedure, shortened: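 Membranes (30–70 µg protein) from HEK-293 cells stably expressing hNET. Equilibrium with [3H]nisoxetine for 4 h at 4 °C in 53 mM Tris, 320 mM NaCl, 5.3 mM KCl, pH 7.4 at 4 °C. Competitor: 12 concentrations, 10^-13 to 10^-5 M, in triplicate. Ended by vacuum filtration through PEI-presoaked GF/B filters; Ki averaged from at least two assays, each in duplicate.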

A logD [1] of 2.06, a Ratio (Occipital cortex [2]) of 1.3 and a Ratio (Caudate [3]) of 1.6 were found for `CN([11CH3])Cc1cc(F)ccc1Sc1ccc(CO)cc1N` in this work. For the same compound, the Ratio (Pons [4]) was 1.4, the Ratio (Pons [5]) was 2 and the Ratio (Midbrain [6]) was 3.4. The Ratio (Frontal cortex [7]) was 1.04, the Ratio (Midbrain [8]) was 1.2 and the Ratio (Thalamus [9]) was 1.9. It also gave a Ratio (Medulla [10]) of 2, a Ratio (Putamen [11]) of 1.2 and a Ratio (Pons [12]) of 2.8. The Ratio (Thalamus [13]) was 1.3, the Ratio (Medulla [14]) was 2.1 and the Ratio (Midbrain [15]) was 2.3. For the same compound, the Ratio (Medulla [16]) was 1.1, the Ratio (Frontal cortex [17]) was 1 and the Ratio (Caudate [18]) was 1.06. The Ratio (Thalamus [19]) was 2.3, the Ratio (Putamen [20]) was 1.8 and the Ratio (Occipital cortex [21]) was 1.04. It also gave a Ratio (Frontal cortex [22]) of 1.06.

A Ratio (Occipital cortex [23]) of 1.1, a logD [1] of 1.82 and a Ratio (Medulla [24]) of 2.5 were found for `CN([11CH3])Cc1cc(I)ccc1Sc1ccc(CO)cc1N` in this work. For the same compound, the Ratio (Putamen [25]) was 1.4, the Ratio (Thalamus [26]) was 1.63 and the Ratio (Midbrain [6]) was 3. It also gave a Ratio (Frontal cortex [27]) of 1, a Ratio (Putamen [28]) of 2.3 and a Ratio (Caudate [29]) of 1.3. It also gave a Ratio (Frontal cortex [7]) of 1.09, a Ratio (Medulla [30]) of 1.6 and a Ratio (Midbrain [31]) of 1.7. The Ratio (Midbrain [32]) was 2.4, the Ratio (Occipital cortex [33]) was 1.2 and the Ratio (Pons [12]) was 1.65. The Ratio (Medulla [14]) was 2.4, the Ratio (Caudate [34]) was 1.8 and the Ratio (Thalamus [19]) was 2.06. For the same compound, the Ratio (Thalamus [35]) was 2, the Ratio (Frontal cortex [36]) was 1 and the Ratio (Occipital cortex [37]) was 1.2. For the same compound, the Ratio (Putamen [38]) was 1.9, the Ratio (Pons [39]) was 1.9 and the Ratio (Pons [40]) was 1.5. It also gave a Ratio (Caudate [41]) of 1.8.

For `CN(C)Cc1cc(I)ccc1Sc1ccc(CO)cc1N`, the Ki [42] was > 2000 nM, the Ratio Ki (Homo sapiens [43]) was > 1000 and the Ratio Ki (Homo sapiens [44]) was > 1000. The Ki [45] was 0.31 nM and the Ki [46] was 467 nM.

With `CN(C)Cc1cc(Br)ccc1Sc1ccc(CO)cc1N` the Ki [42] was 221 nM, the Ratio Ki (Homo sapiens [43]) was 762 and the Ratio Ki (Homo sapiens [44]) was > 2000. The Ki [45] was 0.29 nM and the Ki [46] was 725 nM.
